NR2E3 ag-1: activates human photoreceptor nuclear receptor NR2E3; 320,000 tested, 0.12% active; AID 2300; Q9Y5X4; GST-NR2E3/biotin-RetCOR TR-FRET, 1536-well; inhibition of corepressor binding, % at 4.78 µM;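 active = percent inhibition above the cutoff of mean plus 3 SD of all tested compounds, set per screening campaign, cut at about 20% in these data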;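 note: 0% = DMSO wells and 100% = biotin wells as full block of FRET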
Target sequence (Q9Y5X4 whole entry, looked up): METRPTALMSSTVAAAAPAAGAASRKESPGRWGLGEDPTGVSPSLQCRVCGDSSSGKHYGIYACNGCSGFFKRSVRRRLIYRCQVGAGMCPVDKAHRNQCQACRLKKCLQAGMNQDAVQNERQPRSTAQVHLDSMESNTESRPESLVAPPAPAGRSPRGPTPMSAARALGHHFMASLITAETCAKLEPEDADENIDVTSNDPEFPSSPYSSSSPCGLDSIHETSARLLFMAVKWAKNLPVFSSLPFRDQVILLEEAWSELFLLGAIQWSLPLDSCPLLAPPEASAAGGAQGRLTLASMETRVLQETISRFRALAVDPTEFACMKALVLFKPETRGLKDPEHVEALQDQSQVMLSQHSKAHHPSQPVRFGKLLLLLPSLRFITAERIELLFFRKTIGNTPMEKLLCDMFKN
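System: GST-tagged NR2E3 plus biotinylated RetCOR corepressor; Amount: 1.35 nM GST-tagged NR2E3 final; Dosing: single nominal compound dose of 4.8 µM; Schedule: 5 h incubation at 4 °C; Technique: TR-FRET with europium anti-GST and streptavidin-D2, 340 nm excitation; Controls: biotin wells as high control, 0.6% DMSO wells as low control.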
Rev-erbA mod: modulators of human Rev-erb alpha DNA binding; P20393; Rev-erbα–FITC-DNA binding, fluorescence polarization, 90 min; activity, % at 10 µM; 370,000 tested, 0.79% active; AID 1259318;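 active = activity above about 14%, limit read from the data; passing the limit was not always enough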;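 note: 0% = DMSO wells with 35 nM protein and 100% = DMSO wells with 750 nM protein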
VLA-4 inh: inhibition in a human VLA-4 binding assay; inhibition, % (about 7 µM as worked out from the volumes in the protocol); AID 2557; 330,000 tested, 0.2% active; VLA-4 expressing cells, ligand binding flow cytometry; in the data active = inhibition above about 50%
NR2E3 ag-2: agonists of human NR2E3 nuclear receptor; Q9Y5X4; CHO-S Gal4-NCOR/VP16-NR2E3 two-hybrid, luciferase; inhibition of corepressor binding, % at 3.98 µM; 360,000 tested, 0.35% active; AID 602229;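 active = inhibition above the mean of all tested compounds plus 3 SD, cut at about 70% in these data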;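 note: 0% = DMSO with NR2E3 transfected cells and 100% = cells lacking NR2E3 construct; higher means lower luciferase signal from less NR2E3 corepressor binding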
PG9 Ab binder: binds the HIV-1 gp120 antibody PG9. inhibition, % at 6.7 µM. 360,000 tested, 0.43% active. TR-FRET gp120-PG9 antibody binding; in the data active = inhibition above about 8.5%
NR2E3 ag conf: confirmation of human NR2E3 agonists; shares compounds with NR2E3 ag-2; CHO-S mammalian two-hybrid NR2E3-NCOR, luciferase luminescence; inhibition, % at 3.98 µM; 2,300 tested, 51% active; AID 624378;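 active = average inhibition above a cutoff equal to the mean inhibition of all tested compounds plus one SD, cut at about 70% in these data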;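 note: 0% = DMSO in NR2E3 cells and 100% = DMSO in cells lacking NR2E3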
GAL4-VP16 luc: GAL4-VP16 reporter inhibition in NR2E3 agonist counterscreen | CHO-S GAL4-VP16 luciferase reporter, luminescence | shares compounds with NR2E3 ag-2 | 2,300 tested, 29% active | inhibition, % at 3.98 µM | AID 624379;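 active = mean inhibition above a cutoff equal to the average over all tested compounds plus one standard deviation, cut at about 70% in these data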;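 note: luciferase from a UAS reporter driven by GAL4-VP16 transactivation; 0% = DMSO with VP16-transfected cells and 100% = DMSO with cells lacking VP16; higher means less reporter light so more repression of VP16 activity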
Numbers without * were called inactive; x = no result given. A selection: hits, their analogues and other compounds. The true share with any hit is near 1.6%.

SMILES | NR2E3 ag-1 | Rev-erbA mod | VLA-4 inh | NR2E3 ag-2 | PG9 Ab binder | NR2E3 ag conf | GAL4-VP16 luc
CCN(c1ccccc1)S(=O)(=O)c1ccc(C(=O)Nc2nnc(CSC)o2)cc1 | 1 | -5 | 13 | 65 | -3 | 93* | 32
Cc1cccc(NC(=O)c2ccc3nc(N4CCOCC4)sc3c2)c1C | 4 | -1 | 3 | -22 | 2 | x | x
CCCCCCCCCC[n+]1cccc2c3ccccc3ccc21 | x | -7 | x | 96* | 0 | 100* | 94*
Cc1ccc(-n2c(SCC(=O)Nc3cccc4ccccc34)nnc2-c2cnccn2)cc1 | x | -8 | x | x | x | x | x
CCC(C)C(=O)O[C@H]1C[C@H](O)C=C2C=C[C@H](C)[C@H](CC[C@@H](O)C[C@@H](O)CC(=O)O)C21 (some centres undefined) | x | 0 | x | x | x | x | x
Cc1cc(C)cc(NC(=S)N2CCN(c3ncc(C(F)(F)F)cc3Cl)CC2)c1 | 1 | -4 | 0 | 16 | 0 | x | x
COc1ccc(NS(=O)(=O)c2ccc(N3CCCC3)c(N)c2)cc1 | -1 | 2 | 7 | 89* | -3 | 77* | 72*
O=C(Nc1ccc(-n2ccc(C(F)(F)F)n2)cc1)Nc1cccc(Cl)c1 | -1 | 4 | 4 | 82* | 0 | 99* | 75*
Cc1ccc(S(=O)(=O)N2[C@@H](c3ccc(Br)cc3)C(C(=O)O)=CC[C@H]2c2ccc(C(C)C)cc2)cc1 | x | 1 | -3 | -11 | 1 | x | x
CC1(C)CC(=O)c2c(O)cc(OCC(=O)Nc3ccc(S(N)(=O)=O)cc3)cc2O1 | 4 | 8 | 34 | -27 | 0 | x | x
N#Cc1ccc(/C=C2\CC3(OC(=O)C4CCCCC4)CCCN2C3)cc1 (centres undefined) | x | 1 | x | x | x | x | x
COc1ccc(NC(=O)/C(Cl)=C(/Cl)S(=O)Cc2ccc(Cl)cc2)cn1 (centres undefined) | x | -3 | x | 87* | 0 | 99* | 34
CCOc1ccc(C(=O)OCC(=O)NCCCc2ccccc2)cc1 | 2 | -2 | 10 | -13 | 1 | x | x
COc1cnc(-c2ccccn2)nc1Sc1ccc(C)cc1 | 1 | -5 | 6 | 94* | 2 | 42 | 30
O=C(NCc1cccnc1)O[C@H]1CC[C@@]23CCCN2C(=O)CCC[C@H]3C1 | x | -2 | x | x | x | x | x
NC(=O)c1ccccc1NC(=O)C(c1ccccc1)c1ccccc1 | 0 | 0 | 1 | 10 | 2 | x | x
CCc1nc2sccc2c(=O)n1N | 3 | 3 | -1 | 14 | 1 | x | x
CC(=NNC(=S)N1CCCCC1)c1ccccn1 | x | 5 | x | 85* | -1 | 58 | 32
Cc1ccccc1C(=O)N(Cc1ccccn1)CC1CCCO1 (centres undefined) | x | 1 | x | x | x | x | x
CC(C)(C)c1ccc(C(=O)Nc2cc(Cl)ccc2-c2nn[nH]n2)cc1 | x | 2 | x | x | x | x | x
Cc1ccc(CNC(=O)Cn2nnc(C(=O)Nc3cccc(C)c3C)c2N)cc1 | 2 | -3 | -5 | -43 | 3 | x | x
O=C(c1cc(COc2cccc3cnccc23)on1)N1CCCC(CCCO)C1 (centres undefined) | 0 | -5 | 10 | 110* | -1 | 99* | 93*
Clc1ccc(-c2noc(CSc3nnc(-c4ccncc4)n3-c3ccccc3)n2)cc1 | 4 | 6 | -9 | 64 | 2 | 62 | 31
CCC(=O)c1ccc(OCC(O)Cn2c(C)nc3ccccc32)cc1 (centres undefined) | 2 | 1 | 1 | 51 | 3 | 54 | 38
Cc1cccc(-c2nnc(SCC(=O)Nc3cccc4ccccc34)n2Cc2ccco2)c1 | x | 6 | x | x | x | x | x
SMILES | NR2E3 ag-1 | Rev-erbA mod | VLA-4 inh | NR2E3 ag-2 | PG9 Ab binder | NR2E3 ag conf | GAL4-VP16 luc
CCCN(CCC)S(=O)(=O)c1ccc(C(=O)Nc2nnc(CSC)o2)cc1 | -2 | -2 | 7 | 56 | 0 | 53 | 23
N#Cc1ccc(Cl)cc1NC(=O)CN1C(=O)C(=O)N(CCC2=CCCCC2)C1=O | x | 5 | x | 14 | 0 | x | x
COC(=O)[C@]12C[C@H](CC(=O)N3CCCCC3)C(=O)N(Cc3cccc4ccccc34)C1=C[C@H](C(C)(C)C)O[C@@H]2C | x | 6 | x | x | x | x | x
c1coc(CN(Cc2ccco2)c2ncnc3c2oc2ccccc23)c1 | 0 | x | -4 | 68 | x | 77* | 60
Cc1cc(C)nc(SCC(=O)Nc2ccnc3ccccc23)n1 | 1 | -3 | 17 | 84* | 1 | 92* | 83*
COc1ccc(C(=O)Nc2ccccc2C(=O)NC(Cc2ccc(O)cc2)C(=O)NNC(=O)c2ccccc2)cc1 (centres undefined) | -3 | 3 | 2 | -7 | 0 | x | x
CC(=O)NC(c1ccc(F)c(F)c1)c1nc(-c2ccc(C)c(C)c2)cs1 (centres undefined) | x | 1 | x | -8 | -2 | x | x
O=C(Nc1ccc(Cl)cc1)O[C@@H]1CC[C@@]23CCCN2C(=O)CCC[C@H]3C1 | x | 2 | x | x | x | x | x
COc1ccccc1NC(=O)c1ccc(-c2ccc(Br)cc2)o1 | 5 | 7 | 29 | -14 | 2 | x | x
CCOC(=O)C1=C(C)NC(=S)N(C=O)C1c1ccccc1 (centres undefined) | 12 | 3 | -5 | 2 | -1 | x | x
FC(F)(F)c1ccccc1-n1c(-c2ccco2)n[nH]c1=S | 0 | -2 | 9 | 63 | 1 | 20 | 3
CCCN(CC1CC1)C(=S)NC(=O)c1cc(Br)ccc1Cl | x | 2 | x | 81* | -1 | -1 | 8
N[C@H](C(=O)O)[C@H](O)c1ccc(O)c(O)c1 | x | -44 | x | x | x | x | x
Cc1ccc(CNC2CCC23CCC(c2ccccc2)CC3)o1 (centres undefined) | x | -3 | x | x | x | x | x
O=S(=O)(c1ccccc1)N1CCC(O)(CSc2ccc(Cl)cc2)CC1 | 1 | 1 | 0 | 78* | -1 | 95* | 79*
Cc1ccc(-n2c(C)nc3c(cnn3-c3ccc(F)cc3)c2=O)cc1C | 0 | 1 | 5 | 55 | 0 | 88* | 60
CCSCC(C)(C)n1[nH]c2ccccc2c1=O | x | -3 | x | -39 | -2 | x | x
CC(=O)NCCNc1nc2c(-c3cccc(C)c3)nnn2c2ccccc12 | 2 | 1 | -26 | 2 | 4 | x | x
Cc1cc(C)n(-c2nnc(NC(C)(C)C)nn2)n1 | 2 | -10 | 2 | -43 | -2 | x | x
